ChEMBL document CHEMBL3112409, “A novel class of ion displacement ligands as antagonists of the αIIbβ3 receptor that limit conformational reorganization of the receptor” (Bioorg Med Chem Lett, 2014)
Blank lines part the entries; values can stand above or below the molecule they belong to. Activity calls are given as the source filed them. No cut-off for these calls is given here. Positions of bridges follow the written chain, without caps; N, C: chain ends. Non-standard residues stand in square brackets, D forms with d. Residues, ends and D or L forms follow the SMILES beside them. hArg = N=C(N)NCCCC[C@H](N)C(=O)O; Mpa = O=C(O)CCS

What was measured:
[1] = Antiplatelet activity in platelet (unknown origin) assessed as inhibition of platelet aggregation; type: functional, cell-based
[2] = molecular target: T1, Integrin alpha-IIb/beta-3 (Homo sapiens) (UniProt P05106+P08514); assay: Inhibition of […] receptor (unknown origin) assessed as inhibition of platelet adhesion at 50 uM
[3] = molecular target: T1, Integrin alpha-IIb/beta-3 (Homo sapiens); assay: Inhibition of […] receptor (unknown origin) assessed as inhibition of platelet adhesion at 100 uM
[4] = Oral bioavailability in dog at 26.5 to 53 mg/kg; type: ADME, organism-based, Canis lupus familiaris; conditions: in vivo
[5] = Clearance in dog at 53 mg/kg, po; type: ADME, organism-based, Canis lupus familiaris; design: dose 53 mg/kg, route oral; conditions: in vivo
[6] = Clearance in dog at 26.5 mg/kg, po; type: ADME, organism-based, Canis lupus familiaris; design: dose 26.5 mg/kg, route oral; conditions: in vivo
[7] = Clearance in dog at 26.5 mg/kg, iv; type: ADME, organism-based, Canis lupus familiaris; design: dose 26.5 mg/kg, route intravenous; conditions: in vivo
Canis familiaris [8] = assay: Volume of distribution in dog at 53 mg/kg, po; type: ADME, organism-based, Canis lupus familiaris; design: dose 53 mg/kg, route oral; conditions: in vivo
Canis familiaris [9] = assay: Volume of distribution in dog at 26.5 mg/kg, po; type: ADME, organism-based, Canis lupus familiaris; design: dose 26.5 mg/kg, route oral; conditions: in vivo
[10] = AUC (infinity) in dog at 53 mg/kg, po; type: ADME, organism-based, Canis lupus familiaris; design: time infinity, dose 53 mg/kg, route oral; conditions: plasma
[11] = Volume of distribution in dog at 26.5 mg/kg, iv; type: ADME, organism-based, Canis lupus familiaris; design: dose 26.5 mg/kg, route intravenous; conditions: in vivo
[12] = AUC (infinity) in dog at 26.5 mg/kg, po; type: ADME, organism-based, Canis lupus familiaris; design: time infinity, dose 26.5 mg/kg, route oral; conditions: plasma
[13] = AUC (infinity) in dog at 26.5 mg/kg, iv; type: ADME, organism-based, Canis lupus familiaris; design: time infinity, dose 26.5 mg/kg, route intravenous; conditions: plasma
[14] = Terminal elimination rate constant in dog at 53 mg/kg, po; type: ADME, organism-based, Canis lupus familiaris; design: dose 53 mg/kg, route oral; conditions: in vivo
[15] = Terminal elimination rate constant in dog at 26.5 mg/kg, po; type: ADME, organism-based, Canis lupus familiaris; design: dose 26.5 mg/kg, route oral; conditions: in vivo
[16] = Terminal elimination rate constant in dog at 26.5 mg/kg, iv; type: ADME, organism-based, Canis lupus familiaris; design: dose 26.5 mg/kg, route intravenous; conditions: in vivo
[17] = Elimination half life in dog at 53 mg/kg, po; type: ADME, organism-based, Canis lupus familiaris; design: dose 53 mg/kg, route oral; conditions: in vivo, read-out: beta t1/2
[18] = Elimination half life in dog at 26.5 mg/kg, iv; type: ADME, organism-based, Canis lupus familiaris; design: dose 26.5 mg/kg, route intravenous; conditions: in vivo, read-out: beta t1/2
[19] = Elimination half life in dog at 26.5 mg/kg, po; type: ADME, organism-based, Canis lupus familiaris; design: dose 26.5 mg/kg, route oral; conditions: in vivo, read-out: beta t1/2
[20] = Cmax in dog at 53 mg/kg, po; type: ADME, organism-based, Canis lupus familiaris; design: dose 53 mg/kg, route oral; conditions: in vivo
[21] = Cmax in dog at 26.5 mg/kg, po; type: ADME, organism-based, Canis lupus familiaris; design: dose 26.5 mg/kg, route oral; conditions: in vivo
[22] = Tmax in dog at 53 mg/kg, po; type: ADME, organism-based, Canis lupus familiaris; design: dose 53 mg/kg, route oral; conditions: in vivo
[23] = Cmax in dog at 26.5 mg/kg, iv; type: ADME, organism-based, Canis lupus familiaris; design: dose 26.5 mg/kg, route intravenous; conditions: in vivo
[24] = Tmax in dog at 26.5 mg/kg, iv; type: ADME, organism-based, Canis lupus familiaris; design: dose 26.5 mg/kg, route intravenous; conditions: in vivo
[25] = Tmax in dog at 26.5 mg/kg, po; type: ADME, organism-based, Canis lupus familiaris; design: dose 26.5 mg/kg, route oral; conditions: in vivo
[26] = molecular target: T1, Integrin alpha-IIb/beta-3 (Homo sapiens); assay: Inhibition of […] receptor (unknown origin) assessed as inhibition of platelet adhesion at 1 uM
[27] = molecular target: T1, Integrin alpha-IIb/beta-3 (Homo sapiens); conditions: 10 uM
[28] = Fraction unbound in whole blood (unknown origin); type: ADME, tissue-based
[29] = Fraction unbound in plasma (unknown origin); type: ADME, cell-free
[30] = Metabolic stability in mouse hepatocytes assessed as compound remaining after 120 mins; type: ADME, cell-based, Hepatocyte; conditions: read-out: Stability
[31] = molecular target: Integrin alpha-V/beta-3 (Homo sapiens) (UniProt P05106+P06756); assay: Antagonist activity at alphaVbeta3 receptor (unknown origin); type: protein-complex assay
Liver microsome [32] = assay: Intrinsic clearance in human liver microsomes; type: ADME
How it was run: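 Liver microsomal stability run in parallel for mouse, rat and human microsomes. Intrinsic clearance reported in μL/min/mg protein, with microsomal half-life in min.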

hERG (KCNH2) = hERG (KCNH2) (Homo sapiens, UniProt Q12809); assay: Inhibition of human ERG channel at 25 uM
[33] = Thermodynamic solubility of the compound at pH 8.5 by CLND method; type: physicochemical; conditions: buffer
How it was run: (§1)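 Triplicate solubility measurements in aqueous buffer at the pH named in each line. Quantified by chemiluminescent nitrogen detection (CLND) and reported in μg/mL. An LC method was also run alongside.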

[34] = Thermodynamic solubility of the compound at pH 12 by CLND method; type: physicochemical; conditions: buffer; how it was run: as §1
[35] = Thermodynamic solubility of the compound at pH 7.4 by CLND method; type: physicochemical; conditions: buffer; how it was run: as §1
[36] = Kinetic solubility of the compound at pH 12 by CLND method; type: physicochemical; conditions: buffer
[37] = Thermodynamic solubility of the compound at pH 6.6 by CLND method; type: physicochemical; conditions: buffer; how it was run: as §1
[38] = Kinetic solubility of the compound at pH 7.4 by CLND method; type: physicochemical; conditions: buffer
[39] = Kinetic solubility of the compound at pH 8.5 by CLND method; type: physicochemical; conditions: buffer
[40] = Kinetic solubility of the compound at pH 6.6 by CLND method; type: physicochemical; conditions: buffer
[41] = Metabolic stability in mouse plasma after 60 mins; type: ADME, cell-free; conditions: read-out: Stability
How it was run: (§2)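 Stability in mouse plasma run in triplicate; percent remaining read at 15, 60 and 120 min.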

[42] = Metabolic stability in mouse plasma after 120 mins; type: ADME, cell-free; conditions: read-out: Stability; how it was run: as §2
[43] = Metabolic stability in mouse plasma after 15 mins; type: ADME, cell-free; conditions: read-out: Stability; how it was run: as §2
Liver microsome [44] = assay: Intrinsic clearance in rat liver microsomes; type: ADME
[45] = Intrinsic clearance in mouse liver microsomes; type: ADME, Microsome

hERG (KCNH2), sequence (Q12809 whole entry): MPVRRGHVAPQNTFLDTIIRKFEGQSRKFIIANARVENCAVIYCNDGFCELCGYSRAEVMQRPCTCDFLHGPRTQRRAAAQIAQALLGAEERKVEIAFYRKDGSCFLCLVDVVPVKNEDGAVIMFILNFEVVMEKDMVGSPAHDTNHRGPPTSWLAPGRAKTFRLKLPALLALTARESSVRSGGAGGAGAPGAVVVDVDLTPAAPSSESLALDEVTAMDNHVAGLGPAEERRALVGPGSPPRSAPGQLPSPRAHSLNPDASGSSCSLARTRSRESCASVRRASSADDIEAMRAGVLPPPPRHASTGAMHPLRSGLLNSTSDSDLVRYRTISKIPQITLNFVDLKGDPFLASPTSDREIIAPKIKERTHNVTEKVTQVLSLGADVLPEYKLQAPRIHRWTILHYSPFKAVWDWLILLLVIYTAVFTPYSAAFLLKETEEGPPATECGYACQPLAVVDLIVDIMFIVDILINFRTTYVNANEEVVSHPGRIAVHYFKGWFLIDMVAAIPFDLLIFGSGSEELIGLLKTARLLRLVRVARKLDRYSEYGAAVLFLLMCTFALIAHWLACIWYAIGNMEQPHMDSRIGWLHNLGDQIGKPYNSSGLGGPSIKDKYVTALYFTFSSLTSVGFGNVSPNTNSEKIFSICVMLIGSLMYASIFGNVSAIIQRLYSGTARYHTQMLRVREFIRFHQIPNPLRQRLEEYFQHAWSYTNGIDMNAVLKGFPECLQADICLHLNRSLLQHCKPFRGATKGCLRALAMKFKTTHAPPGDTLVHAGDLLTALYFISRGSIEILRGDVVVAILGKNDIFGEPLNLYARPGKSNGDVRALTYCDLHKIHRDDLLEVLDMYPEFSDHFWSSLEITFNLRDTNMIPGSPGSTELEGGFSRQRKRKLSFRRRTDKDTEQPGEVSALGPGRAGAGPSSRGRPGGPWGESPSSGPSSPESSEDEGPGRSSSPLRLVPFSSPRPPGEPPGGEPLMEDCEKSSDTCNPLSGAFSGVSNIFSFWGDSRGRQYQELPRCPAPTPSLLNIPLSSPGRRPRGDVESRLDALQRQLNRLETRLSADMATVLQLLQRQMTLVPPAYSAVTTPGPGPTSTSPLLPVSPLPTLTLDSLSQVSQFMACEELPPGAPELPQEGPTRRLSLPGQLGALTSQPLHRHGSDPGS

IC50 [1]: 2 µM
inhibition [2]: 78%
Structure (SMILES): O=C(O)CNc1cccc(-c2nn3c(=O)cc(N4CCNCC4)nc3s2)c1

IC50 [1]: 4 µM
inhibition [2]: 35%
Structure (SMILES): CC(C)(C)c1nn2c(=O)cc(N3CCNCC3)nc2s1

Structure (SMILES): CCc1nn2c(=O)cc(N3CCN(C)CC3)nc2s1
IC50 [1]: > 100 µM
inhibition [3]: 35%

IC50 [1]: > 100 µM
inhibition [3]: 23%
Structure (SMILES): CCc1nn2c(=O)cc(N3CCCCC3)nc2s1

IC50 [1]: 49 µM
inhibition [3]: 20%
Structure (SMILES): CCc1nn2c(=O)cc(N3CCOCC3)nc2s1

Structure (SMILES): CCc1nn2c(=O)cc(N3CCNCC3)nc2s1
IC50 [1]: 4 µM
bioavailability [4]: 92%
CL/F [5]: 18.7 mL/min/kg
CL/F [6]: 16.8 mL/min/kg
clearance [7]: 15.9 mL/min/kg
Vd (Canis familiaris [8]): 2.9476 L/kg
Vd (Canis familiaris [9]): 3.4669 L/kg
AUC(0-inf) [10]: 47200 ng·h/mL
Vd [11]: 2.37 L/kg
AUC(0-inf) [12]: 27200 ng·h/mL
AUC(0-inf) [13]: 28000 ng·h/mL
k el [14]: 0.000107 s⁻¹
k el [15]: 8e-05 s⁻¹
k el [16]: 0.000113 s⁻¹
half-life [17]: 1.82 h
half-life [18]: 1.7 h
half-life [19]: 2.45 h
Cmax [20]: 11900 ng/mL
Cmax [21]: 7800 ng/mL
Tmax [22]: 0.5 h
Cmax [23]: 28800 ng/mL
Tmax [24]: 0.175 h
Tmax [25]: 0.555 h

IC50 [1]: 0.012 µM
Structure (SMILES): N=C(N)NCCCC[C@@H]1NC(=O)CCSSC[C@@H](C(N)=O)NC(=O)[C@@H]2CCCN2C(=O)[C@H](Cc2c[nH]c3ccccc23)NC(=O)[C@H](CC(=O)O)NC(=O)CNC1=O [EPTIFIBATIDE] ([Mpa][hArg]GDWPC-NH2; disulfide 1-7)

IC50 [1]: 5.87 µM
inhibition [3]: 66%
Structure (SMILES): C[C@H](N)C(=O)Nc1cccc(-c2nn3c(=O)cc(N4CCNCC4)nc3s2)c1

IC50 [1]: 0.1 µM
inhibition [26]: 69%
Structure (SMILES): NCC(=O)Nc1cc(O)cc(-c2nn3c(=O)cc(N4CCNCC4)nc3s2)c1

IC50 [1]: 3 µM
inhibition [3]: 56%
Structure (SMILES): O=c1cc(N2CCNCC2)nc2sc(-c3ccccc3)nn12

IC50 [1]: 0.075 µM
inhibition [26]: 89%
Structure (SMILES): NCC(=O)Nc1cc(CO)cc(-c2nn3c(=O)cc(N4CCNCC4)nc3s2)c1

inhibition [27]: 88%
Structure (SMILES): CCCCS(=O)(=O)N[C@@H](Cc1ccc(OCCCCC2CCNCC2)cc1)C(=O)O

IC50 [1]: 6.5 µM
inhibition [2]: 49%
Structure (SMILES): O=C(O)c1ccc(-c2nn3c(=O)cc(N4CCNCC4)nc3s2)cc1

Structure (SMILES): NCC(=O)Nc1cncc(-c2nn3c(=O)cc(N4CCNCC4)nc3s2)c1 [ZALUNFIBAN]
Fu [28]: > 85%
Fu [29]: > 30%
remaining at 2 h [30]: > 95%
Activity [31]: inactive
CLH (Liver microsome [32]): 23.2 µL/min/mg
inhibition at 25 µM (hERG (KCNH2)): < 5%
Therm_solubility [33]: > 400 µg/mL
Therm_solubility [34]: > 400 µg/mL
Therm_solubility [35]: 239.5 µg/mL
Kinetic_solubility [36]: > 57.8 µg/mL
Therm_solubility [37]: 340.4 µg/mL
Kinetic_solubility [38]: > 57.8 µg/mL
Kinetic_solubility [39]: > 57.8 µg/mL
Kinetic_solubility [40]: > 57.8 µg/mL
remaining at 1 h [41]: 99.5%
remaining at 2 h [42]: 91.7%
remaining at 0.25 h [43]: 100%
IC50 [1]: 0.045 µM
inhibition [26]: 93%

IC50 [1]: 80 µM
inhibition [2]: 37%
Structure (SMILES): O=C(O)c1cccc(-c2nn3c(=O)cc(N4CCNCC4)nc3s2)c1

Structure (SMILES): NCC(=O)Nc1cccc(-c2nn3c(=O)cc(N4CCNCC4)nc3s2)c1
CLH (Liver microsome [44]): 2.83 µL/min/mg
inhibition at 25 µM (hERG (KCNH2)): < 5%
CLH [45]: 0.684 µL/min/mg
Therm_solubility [33]: 46.2 µg/mL
Therm_solubility [34]: > 400 µg/mL
Therm_solubility [35]: 28 µg/mL
Kinetic_solubility [36]: 43.4 µg/mL
Therm_solubility [37]: 41.8 µg/mL
Kinetic_solubility [38]: 34.6 µg/mL
Kinetic_solubility [39]: 36.1 µg/mL
Kinetic_solubility [40]: 35.8 µg/mL
remaining at 1 h [41]: 93.3%
remaining at 2 h [42]: 84.5%
remaining at 0.25 h [43]: 97.5%
inhibition [26]: 83%

IC50 [1]: 0.033 µM
inhibition [26]: 98%
Structure (SMILES): NCC(=O)Nc1cc(-c2nn3c(=O)cc(N4CCNCC4)nc3s2)ccn1

Structure (SMILES): CCc1nn2c(=O)c(F)c(N3CCNCC3)nc2s1
IC50 [1]: 8.3 µM
inhibition [3]: 41%
